Data as given in ChEMBL document CHEMBL3526048, “In vitro metabolism of rivoglitazone, a novel peroxisome proliferator-activated receptor γ agonist, in rat, monkey, and human liver microsomes and freshly isolated hepatocytes” (Drug Metab Dispos, 2011).

Experiments:
Cytochrome P450 3A5 [1] = molecular target: T1, Cytochrome P450 3A5 (Homo sapiens, UniProt P20815); assay: Activity of human CYP3A5 expressed in microsomes isolated from baculovirus infected insect cell assessed as enzyme-mediated 5-hydroxy-5-(4-((6-methoxy-1-methyl-1H-benzo[d]imidazol-2-yl)methoxy)benzyl)thiazolidine-2,4-dione formation at 20 uM after 2 hrs by radio-HPLC/LC-MS/MS analysis in presence of NADPH-generating system and NADPH-generating system/SAM; assay type: ADME
T1 sequence (P20815 whole entry): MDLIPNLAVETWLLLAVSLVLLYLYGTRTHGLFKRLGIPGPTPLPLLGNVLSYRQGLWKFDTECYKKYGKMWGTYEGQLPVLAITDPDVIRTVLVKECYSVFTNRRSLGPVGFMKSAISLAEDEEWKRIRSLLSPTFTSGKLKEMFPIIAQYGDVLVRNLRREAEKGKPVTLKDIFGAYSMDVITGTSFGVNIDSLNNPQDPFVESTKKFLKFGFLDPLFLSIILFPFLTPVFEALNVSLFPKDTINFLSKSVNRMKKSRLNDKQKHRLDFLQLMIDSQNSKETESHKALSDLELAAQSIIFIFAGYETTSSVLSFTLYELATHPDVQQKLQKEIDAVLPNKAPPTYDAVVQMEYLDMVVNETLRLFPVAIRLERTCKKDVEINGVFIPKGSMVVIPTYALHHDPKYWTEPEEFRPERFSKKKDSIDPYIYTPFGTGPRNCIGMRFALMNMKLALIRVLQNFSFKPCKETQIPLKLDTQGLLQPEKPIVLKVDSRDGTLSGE
Summary of the method: (§1)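 cDNA-expressed human CYP3A5 in baculovirus-insect-cell microsomes (1 mg/ml protein) was incubated with [¹⁴C]rivoglitazone (20 μM) in 50 mM potassium phosphate (pH 7.4) or 100 mM Tris-HCl (pH 7.5). NADPH-generating system: 2 mM NADP⁺, 20 mM glucose 6-phosphate, 2 units/ml G6PDH, 10 mM MgCl₂. Incubation ran 2 h at 37°C with shaking; insect-cell control supersomes served as control. Acetonitrile stop, supernatant concentrated, then radio-HPLC, LC-MS and LC-MS/MS.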

[2] = molecular target: T2, UDP-glucuronosyltransferase 1A9 (Homo sapiens, UniProt O60656); assay: Activity of human UGT1A9 expressed in microsomes isolated from baculovirus infected insect cell assessed as enzyme-mediated (2S,3S,4S,5R,6R)-6-((1-carboxy-2-(4-((6-methoxy-1-methyl-1H-benzo[d]imidazol-2-yl)methoxy)phenyl)ethylthio)carbonylamino)-3,4,5-trihydroxytetrahydro-2H-pyran-2-carboxylic acid formation at 20 uM after 4 hrs by radio-HPLC/LC-MS/MS analysis in presence of UDPGA; assay type: ADME
T2 sequence (O60656 whole entry): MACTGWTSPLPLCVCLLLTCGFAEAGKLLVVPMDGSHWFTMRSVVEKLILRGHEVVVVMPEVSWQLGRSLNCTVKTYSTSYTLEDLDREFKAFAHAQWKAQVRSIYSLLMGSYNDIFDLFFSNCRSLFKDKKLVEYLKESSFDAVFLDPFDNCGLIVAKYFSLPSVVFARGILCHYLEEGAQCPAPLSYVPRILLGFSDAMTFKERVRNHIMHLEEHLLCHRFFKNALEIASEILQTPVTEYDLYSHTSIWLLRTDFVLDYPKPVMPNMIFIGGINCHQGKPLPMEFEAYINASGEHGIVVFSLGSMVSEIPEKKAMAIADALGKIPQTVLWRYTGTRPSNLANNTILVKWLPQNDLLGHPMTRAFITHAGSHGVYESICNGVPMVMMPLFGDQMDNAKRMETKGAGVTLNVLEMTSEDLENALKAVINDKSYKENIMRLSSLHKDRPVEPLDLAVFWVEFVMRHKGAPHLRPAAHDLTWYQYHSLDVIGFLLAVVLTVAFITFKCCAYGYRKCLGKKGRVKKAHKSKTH

[3] = molecular target: T3, UDP-glucuronosyltransferase 2B7 (Homo sapiens, UniProt P16662); assay: Activity of human UGT2B7 expressed in microsomes isolated from baculovirus infected insect cell assessed as enzyme-mediated 3-(4-((6-methoxy-1-methyl-1H-benzo[d]imidazol-2-yl)methoxy)phenyl)-2-(methylthio)propanamide formation at 20 uM after 4 hrs by radio-HPLC/LC-MS/MS analysis in presence of NADPH-generating system/SAM in presence of UDPGA and UDPGA/SAM; assay type: ADME
T3 sequence (P16662 whole entry): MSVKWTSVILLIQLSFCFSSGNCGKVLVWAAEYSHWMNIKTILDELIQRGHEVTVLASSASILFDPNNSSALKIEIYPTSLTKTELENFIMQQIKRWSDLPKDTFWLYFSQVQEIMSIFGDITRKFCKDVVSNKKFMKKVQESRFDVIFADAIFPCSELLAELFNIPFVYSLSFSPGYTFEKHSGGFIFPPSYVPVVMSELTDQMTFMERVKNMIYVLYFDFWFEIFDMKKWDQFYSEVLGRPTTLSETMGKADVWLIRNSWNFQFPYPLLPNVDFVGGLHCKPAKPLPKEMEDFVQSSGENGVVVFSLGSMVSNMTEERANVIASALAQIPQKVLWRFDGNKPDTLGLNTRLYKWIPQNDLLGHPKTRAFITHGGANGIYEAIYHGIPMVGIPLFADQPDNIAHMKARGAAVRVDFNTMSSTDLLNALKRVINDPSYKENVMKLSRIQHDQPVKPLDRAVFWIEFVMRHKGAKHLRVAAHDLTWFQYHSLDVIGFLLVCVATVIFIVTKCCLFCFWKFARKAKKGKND

Cytochrome P450 3A5 [4] = molecular target: T1, Cytochrome P450 3A5; assay: Activity of human CYP3A5 expressed in microsomes isolated from baculovirus infected insect cell assessed as enzyme-mediated 3-(4-((6-methoxy-1-methyl-1H-benzo[d]imidazol-2-yl)methoxy)phenyl)-2-(methylsulfinyl)propanamide formation at 20 uM after 2 hrs by radio-HPLC/LC-MS/MS analysis in presence of NADPH-generating system/SAM; assay type: ADME; summary of the method: as §1
[5] = Drug metabolism in monkey hepatocytes assessed as formation of (2S,3S,4S,5R,6R)-6-((1-carboxy-2-(4-((6-methoxy-1-methyl-1H-benzo[d]imidazol-2-yl)methoxy)phenyl)ethylthio)carbonylamino)-3,4,5-trihydroxytetrahydro-2H-pyran-2-carboxylic acid at 30 uM after 3 hrs by radio-HPLC/LC-MS/MS analysis in presence of UDPGA and UDPGA/SAM; conditions: cynomolgus monkey
Cytochrome P450 3A4 = Cytochrome P450 3A4 (Homo sapiens, UniProt P08684); assay: (§2) Activity of human CYP3A4 expressed in microsomes isolated from baculovirus infected insect cell assessed as enzyme-mediated (2S,3S,4S,5R,6R)-3,4,5-trihydroxy-6-(5-(4-((6-methoxy-1-methyl-1H-benzo[d]imidazol-2-yl)methoxy)benzyl)-2,4-dioxothiazolidin-3-yl)tetrahydro-2H-pyran-2-carboxylic acid formation at 20 uM after 2 hrs by radio-HPLC/LC-MS/MS analysis in presence of UDPGA and UDPGA/SAM; assay type: ADME
Chain of Cytochrome P450 3A4 (P08684 whole entry): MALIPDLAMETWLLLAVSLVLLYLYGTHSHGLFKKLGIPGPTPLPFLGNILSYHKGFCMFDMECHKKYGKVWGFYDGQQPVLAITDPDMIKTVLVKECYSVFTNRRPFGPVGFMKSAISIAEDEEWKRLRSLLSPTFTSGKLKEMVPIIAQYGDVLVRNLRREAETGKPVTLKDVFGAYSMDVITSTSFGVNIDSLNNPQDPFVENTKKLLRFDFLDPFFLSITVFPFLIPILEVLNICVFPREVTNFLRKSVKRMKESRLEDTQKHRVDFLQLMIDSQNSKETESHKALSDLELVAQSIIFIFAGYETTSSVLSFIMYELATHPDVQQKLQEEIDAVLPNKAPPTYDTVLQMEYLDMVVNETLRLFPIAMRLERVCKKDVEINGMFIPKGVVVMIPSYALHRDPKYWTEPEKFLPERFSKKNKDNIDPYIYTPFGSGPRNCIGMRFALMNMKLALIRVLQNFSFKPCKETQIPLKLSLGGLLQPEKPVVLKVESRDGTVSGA

[6] = molecular target: T3, UDP-glucuronosyltransferase 2B7; assay: Activity of human UGT2B7 expressed in microsomes isolated from baculovirus infected insect cell assessed as enzyme-mediated 2-mercapto-3-(4-((6-methoxy-1-methyl-1H-benzo[d]imidazol-2-yl)methoxy)phenyl)propanoic acid formation at 20 uM after 4 hrs by radio-HPLC/LC-MS/MS analysis in presence of UDPGA, UDPGA/SAM and NADPH-generating system in presence of UDPGA and UDPGA/SAM; assay type: ADME
Cytochrome P450 2C8 = molecular target: T4, Cytochrome P450 2C8 (Homo sapiens, UniProt P10632); assay: as §2, with “CYP2C8” for “CYP3A4”; assay type: ADME
T4 sequence (P10632 whole entry): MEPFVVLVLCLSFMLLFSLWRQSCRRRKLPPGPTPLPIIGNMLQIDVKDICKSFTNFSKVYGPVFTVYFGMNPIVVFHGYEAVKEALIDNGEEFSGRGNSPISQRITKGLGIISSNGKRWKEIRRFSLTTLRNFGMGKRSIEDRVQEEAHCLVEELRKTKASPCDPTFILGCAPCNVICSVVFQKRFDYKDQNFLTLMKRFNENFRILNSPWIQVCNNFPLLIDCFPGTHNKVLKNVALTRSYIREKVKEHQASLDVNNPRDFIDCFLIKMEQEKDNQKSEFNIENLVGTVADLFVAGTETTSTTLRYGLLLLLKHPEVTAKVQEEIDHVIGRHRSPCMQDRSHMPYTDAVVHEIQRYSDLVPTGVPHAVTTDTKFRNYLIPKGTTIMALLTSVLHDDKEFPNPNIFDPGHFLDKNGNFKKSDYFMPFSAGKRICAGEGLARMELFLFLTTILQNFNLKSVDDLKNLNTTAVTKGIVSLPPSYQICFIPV

Cytochrome P450 3A5 [7] = molecular target: T1, Cytochrome P450 3A5; assay: Activity of human CYP3A5 expressed in microsomes isolated from baculovirus infected insect cell assessed as enzyme-mediated compound formation treated with [14C]-rivoglitazone at 20 uM after 2 hrs by radio-HPLC/LC-MS/MS analysis in presence of NADPH-generating system; assay type: ADME; summary of the method: as §1

| Drug metabolism (Cytochrome P450 3A5 [1]) | Drug metabolism [2] | Drug metabolism [3] | Drug metabolism (Cytochrome P450 3A5 [4]) | Drug metabolism [5] | Drug metabolism (Cytochrome P450 3A4) | Drug metabolism [6] | Drug metabolism (Cytochrome P450 2C8) | Drug metabolism (Cytochrome P450 3A5 [7]) | Compound |
| --- | --- | --- | --- | --- | --- | --- | --- | --- | --- |
| metabolite_detected | metabolite_not_detected | metabolite_not_detected | metabolite_not_detected | metabolite_detected | metabolite_not_detected | metabolite_detected | metabolite_not_detected |  | COc1ccc2nc(COc3ccc(C[14CH]4SC(=O)NC4=O)cc3)n(C)c2c1.Cl (racemic) |
|  |  |  |  |  |  |  |  | metabolite_detected | COc1ccc2nc(COc3ccc(CC(S)C(=O)O)cc3)n(C)c2c1 (centres undefined) |
